Experimental data from ChEMBL document CHEMBL1125789, “Synthesis and selective class III antiarrhythmic activity of novel N-heteroaralkyl-substituted 1-(aryloxy)-2-propanolamine and related propylamine derivatives” (J Med Chem, 1991).

Columns and labels:
[1] = tested on: Canis familiaris; assay: Heart beat by the compound in open chest anesthetized dog, after iv administration at a dose of 5.0 mg/kg.; assay type: functional, Canis lupus familiaris; parameters: unit not given here
Outline: (§1)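 Hemodynamics (heart rate, mean arterial pressure) recorded in pentobarbital-anesthetized (30 mg/kg iv, 5 mg/kg per h maintenance) open-chest mongrel dogs during the refractoriness study at BCL 300 ms. Readings were taken before and after iv or intraduodenal compound and expressed as change from control.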

[2] = tested on: Canis familiaris; assay: Ventricular conduction time by the compound in open chest anesthetized dog, after iv administration at a dose of 10.0 mg/kg.; assay type: functional, Canis lupus familiaris, Heart
Outline: (§2)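 Mongrel dogs were anesthetized with sodium pentobarbital (30 mg/kg iv, then 5 mg/kg per h), the chest opened, and the heart paced at BCL 300 ms. Compound was given iv or intraduodenally. Ventricular conduction time was taken as the interval between electrograms at the proximal and distal sites of the recording electrode array. 2-5 dogs per dose.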

[3] = tested on: Canis familiaris; assay: Heart beat by the compound in open chest anesthetized dog, after iv administration at a dose of 10.0 mg/kg.; assay type: functional, Canis lupus familiaris; outline: as §1
[4] = tested on: Canis familiaris; assay: Ventricular effective refractory period by the compound in open chest anesthetized dog, after iv administration at a dose of 2.5 mg/kg.; assay type: functional, Canis lupus familiaris, Heart
[5] = tested on: Canis familiaris; assay: Atrial effective refractory period by the compound in open chest anesthetized dog, after iv administration at a dose of 5.0 mg/kg.; assay type: functional, Canis lupus familiaris, Cardiac atrium; parameters: unit not given here
Outline: (§3)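 Open-chest mongrel dogs under sodium pentobarbital anesthesia (30 mg/kg iv plus 5 mg/kg per h), paced at basic cycle length 300 ms. Atrial effective refractory period was determined by electrical stimulation before and after iv or intraduodenal compound and reported as change from control.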

[6] = tested on: Canis familiaris; assay: Ventricular conduction time by the compound in open chest anesthetized dog, after iv administration at a dose of 2.5 mg/kg.; assay type: functional, Canis lupus familiaris, Heart; outline: as §2
[7] = species: Canis familiaris; assay: Maximum rate of rise of the upstroke of transmembrane potential, in canine Purkinje Fibers at a concentration of 300 uM at 1000 ms (simulating normal heart rate); assay type: functional; settings: Canis lupus familiaris, Purkinje fiber
Outline: (§4)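 Isolated canine Purkinje fiber bundles were driven by square-wave pulses 2.0 ms long at 2× threshold and equilibrated ≥1 h to steady state. Each concentration was superfused 45–60 min before recording, and action potentials were sampled at 4–6 sites per fiber in control and after drug, giving Vmax and APD to −60 mV.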

[8] = tested on: Canis familiaris; assay: Ventricular effective refractory period by the compound in open chest anesthetized dog, after iv administration at a dose of 5.0 mg/kg.; assay type: functional, Canis lupus familiaris, Heart; parameters: unit not given here
[9] = tested on: Canis familiaris; assay: Atrial conduction time by the compound in open chest anesthetized dog, after iv administration at a dose of 10.0 mg/kg.; assay type: functional, Canis lupus familiaris, Cardiac atrium
Outline: (§5)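 Mongrel dogs anesthetized with sodium pentobarbital (30 mg/kg iv, then 5 mg/kg per h), chest opened, paced at BCL 300 ms. Atrial conduction time was taken as the interval between electrograms recorded at the proximal and distal sites of the atrial recording electrode array, before and after iv or intraduodenal dosing. Values are changes from control.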

[10] = tested on: Canis familiaris; assay: Atrial conduction time by the compound in open chest anesthetized dog, after iv administration at a dose of 2.5 mg/kg.; assay type: functional, Canis lupus familiaris, Cardiac atrium; outline: as §5
[11] = tested on: Canis familiaris; assay: Mean arterial pressure by the compound in open chest anesthetized dog, after iv administration at a dose of 10.0 mg/kg.; assay type: functional, Canis lupus familiaris, Artery; outline: as §1
[12] = species: Canis familiaris; assay: Repolarization to reach -60mV, in canine Purkinje Fibers at a concentration of 300 uM at 300 ms (simulating tachycardia); assay type: functional, Canis lupus familiaris, Purkinje fiber
Outline: (§6)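 Purkinje fiber bundles were stimulated with square-wave current pulses of 2.0 ms at twice threshold and equilibrated for at least 1 h, or until action potential parameters were steady. Each concentration was superfused for 45-60 min to reach steady state. Action potentials were recorded at four to six sites per fiber, under control and after drug.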

[13] = tested on: Canis familiaris; assay: Ventricular conduction time by the compound in open chest anesthetized dog, after iv administration at a dose of 5.0 mg/kg.; assay type: functional, Canis lupus familiaris, Heart; parameters: unit not given here; outline: as §2
[14] = tested on: Canis familiaris; assay: Atrial conduction time by the compound in open chest anesthetized dog, after iv administration at a dose of 5.0 mg/kg.; assay type: functional, Canis lupus familiaris, Cardiac atrium; parameters: unit not given here; outline: as §5
[15] = tested on: Canis familiaris; assay: Atrial effective refractory period by the compound in open chest anesthetized dog, after iv administration at a dose of 2.5 mg/kg.; assay type: functional, Canis lupus familiaris, Cardiac atrium; outline: as §3
[16] = tested on: Canis familiaris; assay: Atrial effective refractory period by the compound in open chest anesthetized dog, after iv administration at a dose of 10.0 mg/kg.; assay type: functional, Canis lupus familiaris, Cardiac atrium; outline: as §3
[17] = species: Canis familiaris; assay: Repolarization to reach -60mV, in canine Purkinje Fibers at a concentration of 30 uM at 300 ms (simulating tachycardia); assay type: functional, Canis lupus familiaris, Purkinje fiber; outline: as §6
[18] = species: Canis familiaris; assay: Maximum rate of rise of the upstroke of transmembrane potential, in canine Purkinje Fibers at a concentration of 300 uM at 300 ms (simulating tachycardia); assay type: functional; settings: Canis lupus familiaris, Purkinje fiber; outline: as §4
[19] = species: Canis familiaris; assay: repolarization to reach -60mV, in canine Purkinje Fibers at a concentration of 30 uM at 1000 ms (simulating normal heart rate); assay type: functional, Canis lupus familiaris, Purkinje fiber; outline: as §6
[20] = species: Canis familiaris; assay: Maximum rate of rise of the upstroke of transmembrane potential, in canine Purkinje Fibers at a concentration of 30 uM at 300 ms (simulating tachycardia); assay type: functional; settings: Canis lupus familiaris, Purkinje fiber; outline: as §4
[21] = tested on: Canis familiaris; assay: Mean arterial pressure by the compound in open chest anesthetized dog, after iv administration at a dose of 5.0 mg/kg.; assay type: functional, Canis lupus familiaris, Artery; parameters: unit not given here; outline: as §1
[22] = tested on: Canis familiaris; assay: Ventricular effective refractory period by the compound in open chest anesthetized dog, after iv administration at a dose of 10.0 mg/kg.; assay type: functional, Canis lupus familiaris, Heart
[23] = species: Canis familiaris; assay: repolarization to reach -60mV, in canine Purkinje Fibers at a concentration of 300 uM at 1000 ms (simulating normal heart rate); assay type: functional, Canis lupus familiaris, Purkinje fiber; outline: as §6
[24] = tested on: Canis familiaris; assay: Mean arterial pressure by the compound in open chest anesthetized dog, after iv administration at a dose of 2.5 mg/kg.; assay type: functional, Canis lupus familiaris, Artery; outline: as §1
[25] = tested on: Canis familiaris; assay: Heart beat by the compound in open chest anesthetized dog, after iv administration at a dose of 2.5 mg/kg.; assay type: functional, Canis lupus familiaris; outline: as §1
[26] = species: Canis familiaris; assay: Maximum rate of rise of the upstroke of transmembrane potential, in canine Purkinje Fibers at a concentration of 30 uM at 1000 ms (simulating normal heart rate); assay type: functional; settings: Canis lupus familiaris, Purkinje fiber; outline: as §4

Question: How did the HR [1] turn out when `CC(C)NCC(O)c1ccc(NS(C)(=O)=O)cc1` (racemic) [SOTALOL] was run?
Answer: -28

Question: And the VCT [2]?
Answer: -4

Question: And the HR [3]?
Answer: -39

Question: What about the VERP [4] of the same molecule?
Answer: 19

Question: And the AERP [5]?
Answer: 57

Question: And the VCT [6]?
Answer: -1

Question: What about the Vmax [7] of the same molecule?
Answer: -10

Question: What about the VERP [8] of the same molecule?
Answer: 25

Question: And the ACT [9]?
Answer: -4

Question: And the ACT [10]?
Answer: -5

Question: And the MBP [11]?
Answer: -29

Question: What about the APD [12] of the same molecule?
Answer: 36%

Question: What about the VCT [13] of the same molecule?
Answer: -1

Question: And the ACT [14]?
Answer: -7

Question: And the AERP [15]?
Answer: 42

Question: What about the AERP [16] of the same molecule?
Answer: 68

Question: And the APD [17]?
Answer: 18%

Question: And the Vmax [18]?
Answer: -20

Question: And the APD [19]?
Answer: 56%

Question: And the Vmax [20]?
Answer: -12

Question: And the MBP [21]?
Answer: -17

Question: And the VERP [22]?
Answer: 30

Question: What about the APD [23] of the same molecule?
Answer: 86%

Question: What about the MBP [24] of the same molecule?
Answer: -16

Question: What about the HR [25] of the same molecule?
Answer: -27

Question: And the Vmax [26]?
Answer: 2
